Measurements as given in ChEMBL document CHEMBL4038302, “Fibroblast Activation Protein α Activated Tripeptide Bufadienolide Antitumor Prodrug with Reduced Cardiotoxicity” (J Med Chem, 2017).

Assays:
Prolyl endopeptidase FAP [1] = target: T1, Prolyl endopeptidase FAP (Homo sapiens, UniProt Q12884); experiment: (§1) Prodrug activation assessed as recombinant human FAP-alpha mediated (S)-((3S,5R,8R,9S,10S,11S,13R,14S,17R)-11,14-dihydroxy-10,13-dimethyl-12-oxo-17-(2-oxo-2H-pyran-5-yl)hexadecahydro-1H-cyclopenta[a]phenanthren-3-yl) 2-amino-3-phenylpropanoate formation by measuring intrinsic clearance after 90 mins by UPLC-MS/MS analysis; conditions: 1.5 h
T1 sequence (Q12884 whole entry): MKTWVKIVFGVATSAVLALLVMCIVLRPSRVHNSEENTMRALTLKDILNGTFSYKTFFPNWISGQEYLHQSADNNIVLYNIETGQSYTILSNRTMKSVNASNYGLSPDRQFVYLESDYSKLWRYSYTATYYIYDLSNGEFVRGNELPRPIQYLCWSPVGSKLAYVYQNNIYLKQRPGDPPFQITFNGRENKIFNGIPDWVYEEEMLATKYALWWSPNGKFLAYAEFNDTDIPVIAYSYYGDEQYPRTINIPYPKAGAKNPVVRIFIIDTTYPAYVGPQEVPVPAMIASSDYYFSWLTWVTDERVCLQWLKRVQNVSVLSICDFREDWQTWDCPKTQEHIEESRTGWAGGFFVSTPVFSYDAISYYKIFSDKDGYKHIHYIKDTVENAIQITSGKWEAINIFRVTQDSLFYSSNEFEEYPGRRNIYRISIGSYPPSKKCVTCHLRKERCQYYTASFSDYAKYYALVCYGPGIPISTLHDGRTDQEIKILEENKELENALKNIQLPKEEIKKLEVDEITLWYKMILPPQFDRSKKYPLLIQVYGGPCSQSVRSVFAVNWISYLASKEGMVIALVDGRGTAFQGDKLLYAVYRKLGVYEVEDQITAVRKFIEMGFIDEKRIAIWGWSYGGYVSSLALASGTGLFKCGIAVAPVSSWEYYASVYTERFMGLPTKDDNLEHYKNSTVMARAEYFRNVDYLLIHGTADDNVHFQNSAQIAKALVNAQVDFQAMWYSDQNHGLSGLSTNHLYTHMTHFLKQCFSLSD
Procedure, shortened: (§2)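 Prodrug at 0.625–40 μmol/L incubated with rhFAPα at 0.45 μg/mL and internal standard in 0.2 mL PBS, pH 7.4, at 37 °C for 90 min. Quenched with MeCN and spun at 18 000g for 15 min; product measured by UPLC-MS/MS. S50 and Vmax fitted with an allosteric sigmoidal model; CLint = Vmax/S50. Three independent experiments.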

Prolyl endopeptidase FAP [2] = target: T1, Prolyl endopeptidase FAP; experiment: as §1, with “2-amino-3-phenylpropanoate” for “2-amino-3-phenylpropanoate formation”, “concentration of test compound gives half-maximal activity formation” for “intrinsic clearance”; conditions: 1.5 h; procedure, shortened: as §2
Prolyl endopeptidase FAP [3] = target: T1, Prolyl endopeptidase FAP; experiment: Prodrug activation assessed as Vmax for recombinant human FAP-alpha mediated (S)-((3S,5R,8R,9S,10S,11S,13R,14S,17R)-11,14-dihydroxy-10,13-dimethyl-12-oxo-17-(2-oxo-2H-pyran-5-yl)hexadecahydro-1H-cyclopenta[a]phenanthren-3-yl) 2-amino-3-phenylpropanoate formation after 90 mins by UPLC-MS/MS analysis; conditions: 1.5 h; procedure, shortened: as §2
Prolyl endopeptidase FAP [4] = target: T1, Prolyl endopeptidase FAP; experiment: Prodrug activation assessed as recombinant human FAP-alpha mediated (S)-((3S,5R,8R,9S,10S,11S,13R,14S,17R)-11,14-dihydroxy-10,13-dimethyl-12-oxo-17-(2-oxo-2H-pyran-5-yl)hexadecahydro-1H-cyclopenta[a]phenanthren-3-yl) 2-amino-3-phenylpropanoate formation at 40 umol/L after 6 hrs in presence of FAP-alpha inhibitor talabostat by UPLC-MS/MS analysis; conditions: 40 µM
Procedure, shortened: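 Prodrug at 40 μmol/L incubated with rhFAPα at 0.45 μg/mL in 0.2 mL buffer at 37 °C for 6 h, with bufalin at 2 μmol/L as internal standard. Stopped with acetonitrile and spun at 18 000g for 15 min. Released active form measured by UPLC-MS/MS via peak-area ratio against a standard curve of 0.625–40 μmol/L.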

Prolyl endopeptidase FAP [5] = target: T1, Prolyl endopeptidase FAP; experiment: Prodrug activation assessed as recombinant human FAP-alpha mediated (2S,3S)-((3S,5R,8R,9S,10S,11S,13R,14S,17R)-11,14-dihydroxy-10,13-dimethyl-12-oxo-17-(2-oxo-2H-pyran-5-yl)hexadecahydro-1H-cyclopenta[a]phenanthren-3-yl) 2-amino-3-methylpentanoate by measuring concentration of test compound gives half-maximal activity formation after 90 mins by UPLC-MS/MS analysis; conditions: 1.5 h; procedure, shortened: as §2
Prolyl endopeptidase FAP [6] = target: T1, Prolyl endopeptidase FAP; experiment: Prodrug activation assessed as recombinant human FAP-alpha mediated (2S,3S)-((3S,5R,8R,9S,10S,11S,13R,14S,17R)-11,14-dihydroxy-10,13-dimethyl-12-oxo-17-(2-oxo-2H-pyran-5-yl)hexadecahydro-1H-cyclopenta[a]phenanthren-3-yl) 2-amino-3-methylpentanoate formation by measuring intrinsic clearance after 90 mins by UPLC-MS/MS analysis; conditions: 1.5 h; procedure, shortened: as §2
Prolyl endopeptidase FAP [7] = target: T1, Prolyl endopeptidase FAP; experiment: Prodrug activation assessed as Vmax for recombinant human FAP-alpha mediated (2S,3S)-((3S,5R,8R,9S,10S,11S,13R,14S,17R)-11,14-dihydroxy-10,13-dimethyl-12-oxo-17-(2-oxo-2H-pyran-5-yl)hexadecahydro-1H-cyclopenta[a]phenanthren-3-yl) 2-amino-3-methylpentanoate formation after 90 mins by UPLC-MS/MS analysis; conditions: 1.5 h; procedure, shortened: as §2
Prolyl endopeptidase FAP [8] = target: T1, Prolyl endopeptidase FAP; experiment: Prodrug activation assessed as recombinant human FAP-alpha mediated 5-((3S,5R,8R,9S,10S,11S,13R,14S,17R)-3-(2-(4-aminophenyl)acetyl)-11,14-dihydroxy-10,13-dimethyl-12-oxohexadecahydro-1H-cyclopenta[a]phenanthren-17-yl)-2H-pyran-2-one formation by measuring intrinsic clearance at 40 umol/L after 6 hrs by UPLC-MS/MS analysis; conditions: 40 µM

SMILES: C[C@]12CC[C@H](OC(=O)[C@H](Cc3ccccc3)NC(=O)[C@@H]3CCCN3C(=O)CNC(=O)OCc3ccccc3)C[C@H]1CC[C@@H]1[C@@H]2[C@H](O)C(=O)[C@]2(C)[C@@H](c3ccc(=O)oc3)CC[C@]12O
- CL (Prolyl endopeptidase FAP [1]): 42360 µL/min/mg
- S50 (Prolyl endopeptidase FAP [2]): 8.64 µmol/L
- Vmax (Prolyl endopeptidase FAP [3]): 0.366 µmol/min/mg
- Drug metabolism (Prolyl endopeptidase FAP [4]): Metabolite_Notdetected

SMILES: CC[C@H](C)[C@H](NC(=O)[C@@H]1CCCN1C(=O)CNC(=O)OCc1ccccc1)C(=O)O[C@H]1CC[C@@]2(C)[C@H](CC[C@@H]3[C@@H]2[C@H](O)C(=O)[C@]2(C)[C@@H](c4ccc(=O)oc4)CC[C@]32O)C1
- S50 (Prolyl endopeptidase FAP [5]): 8.82 µmol/L
- CL (Prolyl endopeptidase FAP [6]): 1590 µL/min/mg
- Vmax (Prolyl endopeptidase FAP [7]): 0.014 µmol/min/mg

SMILES: C[C@]12CC[C@H](OC(=O)Cc3ccc(NC(=O)[C@@H]4CCCN4C(=O)CNC(=O)OCc4ccccc4)cc3)C[C@H]1CC[C@@H]1[C@@H]2[C@H](O)C(=O)[C@]2(C)[C@@H](c3ccc(=O)oc3)CC[C@]12O
- CL (Prolyl endopeptidase FAP [8]): 7070 µL/min/mg
